The target in assay [1] is T1, HEXA/HEXB (Bos taurus, UniProt Q0V8R6+H7BWW2).
T1 sequence (Q0V8R6 whole entry): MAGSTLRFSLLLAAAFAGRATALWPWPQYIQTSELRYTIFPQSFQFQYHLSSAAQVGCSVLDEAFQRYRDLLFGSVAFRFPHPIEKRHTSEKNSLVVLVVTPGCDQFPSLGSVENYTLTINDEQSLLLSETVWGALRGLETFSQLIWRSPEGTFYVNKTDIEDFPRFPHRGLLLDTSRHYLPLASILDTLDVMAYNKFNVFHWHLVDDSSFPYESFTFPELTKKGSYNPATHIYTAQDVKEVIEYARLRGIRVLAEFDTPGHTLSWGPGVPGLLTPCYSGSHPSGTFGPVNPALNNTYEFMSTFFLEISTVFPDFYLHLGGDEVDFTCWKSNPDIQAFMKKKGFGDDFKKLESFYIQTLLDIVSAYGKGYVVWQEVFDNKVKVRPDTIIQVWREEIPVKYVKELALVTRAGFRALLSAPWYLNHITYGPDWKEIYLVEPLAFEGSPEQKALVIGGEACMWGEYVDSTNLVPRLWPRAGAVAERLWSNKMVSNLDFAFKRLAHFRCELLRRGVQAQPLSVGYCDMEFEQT
T1 sequence (H7BWW2 whole entry): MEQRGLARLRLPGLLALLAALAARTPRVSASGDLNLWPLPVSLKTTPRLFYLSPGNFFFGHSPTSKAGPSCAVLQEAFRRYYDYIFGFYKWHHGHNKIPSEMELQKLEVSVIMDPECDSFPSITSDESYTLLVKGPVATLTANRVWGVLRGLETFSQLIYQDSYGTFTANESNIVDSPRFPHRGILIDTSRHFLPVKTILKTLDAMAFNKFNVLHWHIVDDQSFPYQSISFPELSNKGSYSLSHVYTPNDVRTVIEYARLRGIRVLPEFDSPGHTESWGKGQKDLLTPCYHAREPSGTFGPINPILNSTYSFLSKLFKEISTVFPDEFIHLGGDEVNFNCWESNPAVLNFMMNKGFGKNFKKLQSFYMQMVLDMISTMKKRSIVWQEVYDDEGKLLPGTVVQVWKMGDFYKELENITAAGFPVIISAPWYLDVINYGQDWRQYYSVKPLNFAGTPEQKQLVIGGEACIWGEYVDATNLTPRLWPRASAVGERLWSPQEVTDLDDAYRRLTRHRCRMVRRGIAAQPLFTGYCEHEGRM
The experiment in a line: Competitive inhibition of cow HexA/HexB (unknown origin) using pNP-GlcNAc as substrate assessed as inhibition constant by measuring liberation of nitrophenol preincubated with enzyme followed by substrate addition by Dixon plot analysis. It is filed as protein.

Assay [2] concerns the target T2, Protein O-GlcNAcase (Homo sapiens, UniProt O60502).
T2 sequence (O60502 whole entry): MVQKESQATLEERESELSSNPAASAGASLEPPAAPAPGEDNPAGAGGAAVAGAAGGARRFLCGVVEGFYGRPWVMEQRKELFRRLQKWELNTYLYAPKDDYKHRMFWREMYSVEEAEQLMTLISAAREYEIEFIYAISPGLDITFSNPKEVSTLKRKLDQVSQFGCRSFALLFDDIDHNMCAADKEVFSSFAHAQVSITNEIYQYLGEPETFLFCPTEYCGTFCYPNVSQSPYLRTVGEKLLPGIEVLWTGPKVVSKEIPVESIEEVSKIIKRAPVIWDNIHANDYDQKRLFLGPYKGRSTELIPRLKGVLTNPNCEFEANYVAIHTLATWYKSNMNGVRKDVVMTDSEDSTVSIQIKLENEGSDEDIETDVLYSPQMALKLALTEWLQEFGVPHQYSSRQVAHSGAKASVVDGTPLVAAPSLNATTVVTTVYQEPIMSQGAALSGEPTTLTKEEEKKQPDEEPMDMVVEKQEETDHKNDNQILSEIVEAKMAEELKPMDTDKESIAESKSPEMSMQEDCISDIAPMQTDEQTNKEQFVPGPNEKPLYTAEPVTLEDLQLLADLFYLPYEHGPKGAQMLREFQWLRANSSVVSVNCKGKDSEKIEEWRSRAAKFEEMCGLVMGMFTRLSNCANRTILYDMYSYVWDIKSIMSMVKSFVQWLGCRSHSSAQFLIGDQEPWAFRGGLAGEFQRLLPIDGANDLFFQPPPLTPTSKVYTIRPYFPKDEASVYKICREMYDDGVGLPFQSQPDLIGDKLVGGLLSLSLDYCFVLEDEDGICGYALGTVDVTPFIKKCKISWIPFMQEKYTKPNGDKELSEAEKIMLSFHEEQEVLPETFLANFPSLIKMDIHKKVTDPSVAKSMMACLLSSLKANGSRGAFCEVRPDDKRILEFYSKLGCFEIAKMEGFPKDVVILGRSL
Put plainly: Competitive inhibition of N-terminal His-tagged human OGA using 4-Mu-GlcNAc as substrate assessed as inhibition constant by measuring liberation of […] preincubated with enzyme followed by substrate addition by Cornish-Bowden method. The procedure, abridged:
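Full-length long isoform of human OGA with an N-terminal His6 tag, expressed in E. coli Rosetta(DE3) and purified on Co2+ IMAC. 3 nM enzyme was pre-incubated at 37 °C with inhibitor (0–100 nM) in 50 mM potassium phosphate, pH 7.5. Reaction was started with 4-MU-GlcNAc at three levels. Fluorescence (ex 360, em 450) was read every 10 s for 10 min. Triplicates; Ki from Dixon plot; mode by Cornish-Bowden.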

The target of assay [3] is T2, Protein O-GlcNAcase. The experiment in a line: Competitive inhibition of N-terminal His-tagged human OGA using pNP-GlcNAc as chromogenic substrate assessed as inhibition constant by measuring liberation of nitrophenol preincubated with enzyme followed by substrate addition by Dixon plot analysis. The procedure, abridged: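 His6-tagged full-length human OGA (Rosetta(DE3), Co2+ IMAC), 33 nM. Pre-incubated with inhibitor at 37 °C in 50 mM potassium phosphate, pH 7.5, 1 ml. Started by adding pNP-GlcNAc at three concentrations. Release of p-nitrophenol followed continuously at 400 nm. Initial rates in triplicate; Ki by linear regression of Dixon plots; modality checked by Cornish-Bowden plots.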

The target in assay [4] is T1, HEXA/HEXB. Put plainly: Inhibition of HexA/HexB (unknown origin). It is filed as protein assay, Homo sapiens.
The target in assay [5] is T2, Protein O-GlcNAcase. Put plainly: Inhibition of OGA (unknown origin) using pNP-O-GlcNAc as substrate assessed as inhibition constant incubated for 30 mins.

As a reminder, the Ki is a dissociation constant, usually derived from enzyme kinetics or from competition with a known ligand. With `CC(=O)N[C@H]1/C(=N/NC(=O)Nc2ccc3ccccc3c2)O[C@H](CO)[C@@H](O)[C@@H]1O`, the Ki was found to be 47 nM at HEXA/HEXB [1] and 36 nM at Protein O-GlcNAcase [2].
On to `CC(=O)N[C@H]1/C(=N/NC(=O)Nc2ccc(C(F)(F)F)cc2)O[C@H](CO)[C@@H](O)[C@@H]1O`, for which the inhibitory constant (Ki) is 167 nM at Protein O-GlcNAcase [3] and 125 nM on HEXA/HEXB [1].
`CC(=O)N[C@H]1/C(=N/NC(=O)Nc2ccc(Cl)cc2)O[C@H](CO)[C@@H](O)[C@@H]1O`: the Ki stood at 170 nM at HEXA/HEXB [1] and 83 nM at Protein O-GlcNAcase [2].
With `CC(=O)N[C@H]1/C(=N/NC(=O)Nc2ccccc2)O[C@H](CO)[C@@H](O)[C@@H]1O`, the inhibition constant (Ki) on Protein O-GlcNAcase [3] was determined as 190 nM; at HEXA/HEXB [1], 205 nM; on HEXA/HEXB [4], 130 nM.
`COc1ccc(NC(=O)N/N=C2\O[C@H](CO)[C@@H](O)[C@H](O)[C@H]2NC(C)=O)cc1`: the Ki at Protein O-GlcNAcase [3] stood at 270 nM; at HEXA/HEXB [1], 413 nM.
On the same counts, the results for `CC(=O)N[C@H]1/C(=N/NC(=O)Nc2cccc3ccccc23)O[C@H](CO)[C@@H](O)[C@@H]1O` are 506 nM and 154 nM.
For `CC(=O)N[C@H]1/C(=N/NC(=S)Nc2ccccc2)O[C@H](CO)[C@@H](O)[C@@H]1O` the same measures were 27000 nM and 30000 nM.
On the same counts, the results for `CC(=O)N[C@H]1/C(=N/NC(=O)Nc2ccc(C)cc2)O[C@H](CO)[C@@H](O)[C@@H]1O` are 155 nM and 332 nM.
Consider `CC(=O)N[C@H]1/C(=N/O)O[C@H](CO)[C@@H](O)[C@@H]1O`, for which the inhibition constant Ki on Protein O-GlcNAcase [5] turned out to be 1600 nM.

The values are drawn from ChEMBL document CHEMBL4840309, “Nanomolar inhibition of human OGA by 2-acetamido-2-deoxy-d-glucono-1,5-lactone semicarbazone derivatives” (Eur J Med Chem, 2021).
